Test results from ChEMBL document CHEMBL4346662, “Synthesis of novel 7-azaindole derivatives containing pyridin-3-ylmethyl dithiocarbamate moiety as potent PKM2 activators and PKM2 nucleus translocation inhibitors” (Eur J Med Chem, 2019).
Calls of active or inactive are those of the source. No cut-off for these calls is given here.

Tests used:
HCT-116 = assay: Antiproliferative activity against human HCT116 cells assessed as reduction in cell growth incubated for 72 hrs by CellTiter-Glo assay; assay type: functional, cell-based; conditions: HCT-116, 72 h
Outline: (§1)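 Cells (H1299 in RPMI 1640; HCT116 and A375 in DMEM; 10% FBS, 37 °C, 5% CO2) plated at 2000 per well, left 24 h, then exposed to ten concentrations or DMSO for 72 h. CellTiter-Glo added, 30 min at room temperature in dark, luminescence read. IC50 fitted from triplicate experiments.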

NCI-H1299 = assay: Antiproliferative activity against human H1299 cells assessed as reduction in cell growth incubated for 72 hrs by CellTiter-Glo assay; assay type: functional, cell-based; conditions: NCI-H1299, 72 h; outline: as §1
A-375 = assay: Antiproliferative activity against human A375 cells assessed as reduction in cell growth incubated for 72 hrs by CellTiter-Glo assay; assay type: functional, cell-based; conditions: A-375, 72 h; outline: as §1
Pyruvate kinase PKM [1] = target: T1, Pyruvate kinase PKM (Homo sapiens, UniProt P14618); assay: Activation of human recombinant His-tagged PKM2 expressed in Escherichia coli assessed as maximal activity using PEP as substrate measured at 30 sec between 3 and 6 mins in presence of […] by fluorescent pyruvate kinase-lactate dehydrogenase coupled assay relative to control
Outline: (§2)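 Pyruvate kinase activity read by fluorescent pyruvate kinase–lactate dehydrogenase coupled assay; AC50 and maximal activation are means of at least two determinations.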
Target sequence in this assay (P14618 2-531 limits assumed): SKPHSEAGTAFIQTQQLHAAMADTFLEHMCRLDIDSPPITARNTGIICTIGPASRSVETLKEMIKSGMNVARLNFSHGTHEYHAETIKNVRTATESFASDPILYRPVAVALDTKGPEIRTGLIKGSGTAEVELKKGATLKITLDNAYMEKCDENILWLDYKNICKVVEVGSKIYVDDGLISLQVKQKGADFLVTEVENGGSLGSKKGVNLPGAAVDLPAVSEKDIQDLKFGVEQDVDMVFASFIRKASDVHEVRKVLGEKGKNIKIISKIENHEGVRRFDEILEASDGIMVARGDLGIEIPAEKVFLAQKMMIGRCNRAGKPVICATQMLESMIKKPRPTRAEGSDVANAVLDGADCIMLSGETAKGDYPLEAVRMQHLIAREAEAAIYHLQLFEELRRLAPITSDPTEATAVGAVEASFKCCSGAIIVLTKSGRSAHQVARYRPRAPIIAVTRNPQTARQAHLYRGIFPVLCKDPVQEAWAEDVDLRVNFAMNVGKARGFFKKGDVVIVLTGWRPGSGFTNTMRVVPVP

Pyruvate kinase PKM [2] = target: T1, Pyruvate kinase PKM; assay: Activation of human recombinant His-tagged PKM2 expressed in Escherichia coli using PEP as substrate measured at 30 sec between 3 and 6 mins in presence of […] by fluorescent pyruvate kinase-lactate dehydrogenase coupled assay; outline: as §2
Target sequence in this assay (P14618 whole entry): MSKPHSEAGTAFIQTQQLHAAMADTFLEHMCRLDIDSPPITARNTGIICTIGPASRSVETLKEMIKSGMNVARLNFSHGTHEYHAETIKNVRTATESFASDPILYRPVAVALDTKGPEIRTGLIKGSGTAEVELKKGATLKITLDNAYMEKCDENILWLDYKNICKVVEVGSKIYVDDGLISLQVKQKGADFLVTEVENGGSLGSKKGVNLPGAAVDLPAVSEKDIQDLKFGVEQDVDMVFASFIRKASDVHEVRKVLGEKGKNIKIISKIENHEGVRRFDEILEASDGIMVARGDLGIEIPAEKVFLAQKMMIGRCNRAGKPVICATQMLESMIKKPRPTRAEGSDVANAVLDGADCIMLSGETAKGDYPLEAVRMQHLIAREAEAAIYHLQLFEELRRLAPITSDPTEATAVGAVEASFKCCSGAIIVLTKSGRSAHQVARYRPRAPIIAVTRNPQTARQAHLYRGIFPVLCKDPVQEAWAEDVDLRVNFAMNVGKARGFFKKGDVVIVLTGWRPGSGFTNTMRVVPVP

| IC50 (HCT-116) | IC50 (NCI-H1299) | IC50 (A-375) | %max (Pyruvate kinase PKM [1]) | AC50 (Pyruvate kinase PKM [2]) | AC50 (Pyruvate kinase PKM [2]; read-out: AC50) | SMILES |
| --- | --- | --- | --- | --- | --- | --- |
| 3.09 µM | 3.68 µM | 1030 nM | 113% | – | – | O=C(CCSC(=S)NCc1cccnc1)c1c[nH]c2ncccc12 |
| – | – | – | inactive | Not Active | – | O=C(CCSC(=S)NCc1cccnc1)c1c[nH]c2nccc(C3CC3)c12 |
| – | – | – | 23% | – | > 20000 nM | O=C(CCSC(=S)NCc1cccnc1)c1cnn2ccccc12 |
| – | – | – | 28% | – | 2170 nM | O=C(CCSC(=S)NCc1cccnc1)c1c[nH]c2nccc(-c3ccccc3)c12 |
| 5.36 µM | 10 µM | 3860 nM | 77% | – | 2500 nM | O=C(CCSC(=S)NCc1cccnc1)c1cn(-c2ccccc2)c2ncccc12 |
| 1.52 µM | 1.76 µM | 330 nM | 44% | – | 220 nM | O=C(CCSC(=S)NCc1cccnc1)c1cnn2ncccc12 |
| – | – | – | inactive | Not Active | – | O=C(CCSC(=S)NCc1cccnc1)c1cn(-c2cccs2)c2ncccc12 |
| 6.16 µM | 8.87 µM | 3380 nM | 71% | – | 180 nM | O=C(CCSC(=S)NCc1cccnc1)c1c[nH]c2ncc(Cl)cc12 |
| – | – | – | inactive | Not Active | – | O=C(CCSC(=S)NCc1cccnc1)c1c[nH]c2nc(Cl)ccc12 |
| – | – | – | 24% | – | > 20000 nM | C#Cc1ccnc2[nH]cc(C(=O)CCSC(=S)NCc3cccnc3)c12 |
